Consider two molecules from ChEMBL document CHEMBL5543129, “Peptide Inhibitor Targeting the Extraterminal Domain in BRD4 Potently Suppresses Breast Cancer Both In Vitro and In Vivo” (J Med Chem, 2024).

The source made the active and inactive calls. The calls are words filed in the database; no cut-off is given here. Square brackets hold non-standard residues; d marks the D form. Peptide text beside a SMILES is read from it. Hyp = O=C(O)[C@@H]1C[C@@H](O)CN1; Ahx = NCCCCCC(=O)O

Series [1] concerns Mus musculus. As to the kind of experiment: Downregulation of c-Myc mRNA expression in BALB/c mouse tumor xenografted with human MDA-MB-231 cells at 25 mg/kg, ip administered every 2 days by RT-qPCR analysis. The class given is functional, organism-based. The procedure, abridged: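 Female BALB/c nude mice (4–6 weeks) implanted subcutaneously with 5 × 10^6 cells in PBS. For MCF7 grafts, estrogen (E2, 10–2 M) is brushed on every 2 days. Treatment starts at ~50 mm3 after randomization, with peptide in normal saline ip every 2 days. Tumour mRNA is measured by RT-qPCR.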
On the technique in general: A xenograft is tissue or cells of one species grown in another, often human tumour cells in immunodeficient mice.

A short description of series [2]: Downregulation of BRD4 protein expression in BALB/c mouse tumor xenografted with human MDA-MB-231 cells assessed as fold change in remaining BRD4 level at 25 mg/kg, ip administered every 2 days by immunoblotting analysis. The series is classed as functional. In outline:
(§1)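 Tumours taken from xenograft mice dosed with peptide at 25 mg/kg ip every 2 days. […] Three repeats.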

The subject of series [3] is MDA-MB-231. As to the kind of experiment: Downregulation of […] gene expression in human MDA-MB-231 cells at 10 uM incubated for 6 hrs by RT-qPCR analysis. The class given is functional, cell-based. In outline:
(§2)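 Cells treated with peptide (10 μM) for 6 h; c-Myc, N-myc and CCND1 mRNA measured by RT-qPCR. Three biological repeats.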
Background: Real-time PCR tracks product formation cycle by cycle.

The nature of series [4]: Downregulation of BRD4 protein expression in human MDA-MB-231 cells assessed as fold change in remaining BRD4 level at 10 uM incubated for 24 hrs by immunoblotting analysis (reference value: 1). The series is classed as functional. In outline:
(§3)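 Cells treated with peptide (10 μM) for 24 h. Lysates in Tris/NaCl/EDTA/1% Triton X-100, run on 10% SDS-PAGE and immunoblotted with ECL detection. β-actin as loading control. Three repeats, quantified against untreated cells.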

The test system of series [5] is T47D. As to the kind of experiment: Inhibition of colony formation in human T47D cells at 10 uM incubated for 2 weeks by crystal violet staining based assay. The series is classed as functional, cell-based. In outline: (§4)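 Cells are seeded at 1 × 10^3/well and treated with peptide (10 μM) for 2 weeks, alone or with JQ1 5 μM, iJMJD6 10 μM, ICI 2.5 μM, or tamoxifen 3 μM (tamoxifen-resistant lines). Colonies are stained with crystal violet, dissolved in 10% acetic acid, and read at 590 nm. Three biological repeats.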

A short description of series [6]: Downregulation of CCND1 protein expression in human MCF7 cells assessed as fold change in remaining CCND1 level at 10 uM incubated for 24 hrs by immunoblotting analysis (reference value: 1). The class given is functional. In outline: as §3
Another series concerns BT-549. As to the kind of experiment: Inhibition of colony formation in human BT-549 cells at 10 uM incubated for 2 weeks by crystal violet staining based assay. The series is classed as functional, cell-based. In outline: as §4
Series [7] in a line: Toxicity in BALB/c mouse xenografted with human MCF7 cells assessed as change body weight at 12.5 mg/kg, ip administered every 2 days in presence of 50 mg/kg JQ1. Particulars: in vivo, 48 h. The series is classed as organism-based.
The nature of series [8]: Toxicity in BALB/c mouse xenografted with human MCF7 cells assessed as change in lung morphology at 12.5 mg/kg, ip administered every 2 days in presence of 50 mg/kg JQ1. The series is classed as organism-based. The conditions noted are these: in vivo, 48 h.
Series [9] relates to MDA-MB-231. As to the kind of experiment: Antitumor activity against human MDA-MB-231 cells xenografted in BALB/c nude mouse assessed as reduction in tumor growth at 25 mg/kg, ip administered every 2 days. The series is classed as functional, organism-based. In outline: (§5)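 Female BALB/c nude mice, 4–6 wk, given 5 × 10^6 cells in PBS subcutaneously; MCF7 mice also had E2 (10^-2 M) brushed on the neck every 2 days. Randomised at ~50 mm3. Peptide in 0.9% saline, 25 mg/kg ip every 2 days. Caliper volume (1/2 × L × W²) every 2 days.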

For series [10], the system named is MDA-MB-231. As to the kind of experiment: Antitumor activity against human MDA-MB-231 cells xenografted in BALB/c nude mouse assessed as reduction in tumor weight at 12.5 mg/kg, ip administered every 2 days in presence of 50 mg/kg JQ1. The series is classed as functional, organism-based. The procedure, abridged: (§6)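 Female BALB/c nude mice given 5 × 10^6 cells sc (MCF7 mice with E2 10^-2 M every 2 days), randomised at ~50 mm3. Peptide 12.5 mg/kg ip (saline) every 2 days, plus JQ1 50 mg/kg ip (DMSO/10% HPBCD 1:10) every 2 days or iJMJD6 12.5 mg/kg ip (DMSO/PBS 1:20). Caliper volume every 2 days; tumours weighed at the end.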

In series [11] the test system is MCF7. As to the kind of experiment: Downregulation of CCND1 gene expression in human MCF7 cells at 10 uM incubated for 6 hrs by RT-qPCR analysis. The class given is functional, cell-based. The procedure, abridged: as §2
For series [12], the system named is T47D. As to the kind of experiment: Inhibition of colony formation in human T47D cells at 10 uM incubated for 2 weeks in presence of tamoxifen by crystal violet staining based assay. The series is classed as functional, cell-based. The procedure, abridged: as §4
Series [13] has as its system T47D. As to the kind of experiment: Antiproliferative activity against human T47D cells at 10 uM incubated for 1 week in presence of JMJD6 inhibitor by CellTiter 96 Aqueous One Solution based assay. The class given is functional, cell-based. Particulars: time 1.0 weeks.
The test system of series [14] is Mus musculus. As to the kind of experiment: Downregulation of CCND1 mRNA expression in BALB/c mouse tumor xenografted with human MDA-MB-231 cells at 25 mg/kg, ip administered every 2 days by RT-qPCR analysis. The series is classed as functional, organism-based.
The subject of series [15] is MCF7. As to the kind of experiment: Antitumor activity against human MCF7 cells xenografted in BALB/c nude mouse assessed as reduction in tumor volume at 12.5 mg/kg, ip administered every 2 days in presence of 50 mg/kg JQ1. The series is classed as functional, organism-based. The procedure, abridged:
as §6

Series [16] concerns T47D. As to the kind of experiment: Inhibition of cell migration in human T47D cells at 10 uM incubated for 24 hrs in presence of JMJD6 inhibitor by inverted microscopic analysis. The series is classed as functional, cell-based. In outline: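 Cells are seeded at 5 × 10^5/well and scratched at 80–90% confluence. They are kept in serum-free medium with peptide (10 μM); partner agents are JQ1 5 μM, iJMJD6 10 μM, or ICI 2.5 μM. Wound area is imaged by inverted microscope at 0 and 12 or 24 h. Wound closure % = (A0−A1)/A0 × 100. Three biological repeats.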

Series [17] concerns MCF7. As to the kind of experiment: Antitumor activity against human MCF7 cells xenografted in BALB/c nude mouse assessed as reduction in tumor growth at 25 mg/kg, ip administered every 2 days. The class given is functional, organism-based. In outline:
as §5

A short description of series [18]: Downregulation of […] protein expression in human MDA-MB-231 cells assessed as fold change in […] at 10 uM incubated for 24 hrs by immunoblotting analysis (reference value: 1). The class given is functional. In outline:
as §3
For orientation: In western blotting, separated proteins are transferred to a membrane and probed.

Series [19] can be described thus: Toxicity in BALB/c mouse xenografted with human MCF7 cells assessed as change in liver morphology at 12.5 mg/kg, ip administered every 2 days in presence of 50 mg/kg JQ1. Particulars: in vivo, 48 h. The class given is organism-based.
The nature of series [20]: Downregulation of N-myc protein expression in BALB/c mouse tumor xenografted with human MCF7 cells assessed as fold change in remaining N-myc level at 25 mg/kg, ip administered every 2 days by immunoblotting analysis. The class given is functional. The procedure, abridged: as §1
The nature of series [21]: Toxicity in BALB/c mouse xenografted with human MCF7 cells assessed as change in lung at 12.5 mg/kg, ip administered every 2 days in presence of 12.5 mg/kg JMJD6 inhibitor. The class given is organism-based. Particulars: in vivo, 48 h. The procedure, abridged:
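Female BALB/c nude mice carried MCF7 xenografts (5 × 10^6 cells sc, E2 10–2 M brushed every 2 days) and were randomized at about 50 mm3. Peptide was given at 12.5 mg/kg ip every 2 days, and iJMJD6 (DMSO/PBS 1:20) at 12.5 mg/kg ip every other day, alone or combined. Body and organ weights were recorded.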

Turning to `CC[C@H](C)[C@H](NC(=O)[C@H](Cc1ccc(O)cc1)NC(=O)[C@@H]1C[C@@H](O)CN1C(=O)[C@H](C)NC(=O)[C@@H](NC(=O)CCCCCNC(=O)[C@H](CCC(=O)O)NC(=O)CNC(=O)[C@H](CS)NC(=O)[C@H](CCCCN)NC(=O)[C@H](Cc1ccccc1)NC(=O)[C@H](CCCCN)NC(=O)[C@H](CCC(N)=O)NC(=O)[C@H](CC(N)=O)NC(=O)[C@H](CCCNC(=N)N)NC(=O)[C@H](CCCNC(=N)N)NC(=O)[C@H](CCCNC(=N)N)NC(=O)[C@H](CCCNC(=N)N)NC(=O)[C@H](CCC(N)=O)NC(=O)[C@H](CCCNC(=N)N)NC(=O)[C@H](CCCNC(=N)N)NC(=O)[C@H](CCCCN)NC(=O)[C@H](CCCCN)NC(=O)[C@H](CCCNC(=N)N)NC(=O)CNC(=O)[C@@H](N)Cc1ccc(O)cc1)[C@@H](C)CC)C(=O)O` (H-YGRKKRRQRRRRNQKFKCGE[Ahx]IA[Hyp]YI-OH), the outcome in the series with Mus musculus [1], with MDA-MB-231 [3], with MDA-MB-231 [9], with MDA-MB-231 [10], with MCF7 [11] and with T47D [13] was Active. For the same molecule, the outcome in the series on Mus musculus [14], with MCF7 [15] and in the series on MCF7 [17] was Active. The “fold change (FC)” value in series [2] is given as 0.15; in series [4], 0.55; in series [6] it was 0.58; in series [18] it was 0.68; in [20], 0.43. The inhibition entry in the series with T47D [5], with BT-549, with T47D [12] and in the series with T47D [16] was “Active” throughout. Moreover, the Activity result in series [7], in series [8], in [19] and in [21] was “Non-Toxic” throughout.

For H-YGRKKRRQRRRRNQKFKCGE-OH, the result in the series on Mus musculus [1], with MDA-MB-231 [3], in the series on MDA-MB-231 [9], in the series on MDA-MB-231 [10], with MCF7 [11] and in the series with T47D [13] was Active. Besides, the outcome with Mus musculus [14], in the series on MCF7 [15] and in the series on MCF7 [17] was Active. The “fold change (FC)” value worked out at 0.63 in series [2]; 1.06 in series [4]; 0.68 in [6]; 0.72 in series [18]; 0.38 in series [20]. Also, the inhibition result with T47D [5], in the series on BT-549, with T47D [12] and in the series on T47D [16] was “Active” each time. The Activity result in series [7], in series [8], in [19] and in [21] was “Non-Toxic” throughout.
